Assay outcomes deposited in PubChem BioAssay by several laboratories.
An excerpt weighted towards active compounds, which were near 3.7% of everything screened.
SR-BI uptake up = enhances SR-BI lipid uptake from DiI-HDL. activation, % at 12.5 µM. actives 0.096% (n = 320,000). CHO ldlA[mSR-BI] cells, DiI-HDL uptake fluorescence, 3 h; 100 = double the neutral-control signal;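 active = mean replicate activation of at least 60% and every replicate at or above 60%; inconclusive = mean or all-replicate condition met, but not both; inactive = mean below 60% and not all replicates reaching 60%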;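 also: 0% = median plate neutral-control signal and 100% = twice that signal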
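Assay system: LDL receptor-deficient CHO ldlA cells overexpressing murine SR-BI / Medium: BSA-supplemented, HEPES-buffered Ham's F12, pH 7.4 / Probe or stimulus: DiI-labelled HDL at 10 µg/mL final / Timing: compound with DiI-HDL co-incubation, 3 h at 37 °C / Technique: bottom-read cell fluorescence after medium removal, ex 550/em 595 nm / Measure: HDL uptake via cellular fluorescence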
FXN GAA850 act = frataxin GAA850 promoter activation; HEK293 lucGAA850 FXN promoter luciferase reporter, 24 h; percent of 10 µM SAHA response; activation, % at 6 µM; actives 0.56% (n = 360,000); AID 540364;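 active = activation above the average of all compounds screened plus 3 SD, cutoff fixed separately per campaign, cut at about 7.5% in these data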;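 also: 0% = DMSO wells and 100% = 10 µM SAHA wells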
AHR act = human AHR activation. actives 2.5% (n = 320,000). activation, % at 5 µM. P35869. AHR-responsive luciferase reporter cells, luminescence; in the data active = activation above about 47%;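 also: 0% = vehicle wells and 100% = reference agonist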
GASC-1 inh = human JMJD2C demethylase inhibition; Q9H3R0; GST-JMJD2C(1-420) H3K9me3 demethylation, DELFIA europium; inhibition, % at 2.35 µM; actives 0.069% (n = 330,000); AID 2099;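 active = more than half of a compound's replicate wells show inhibition beyond 50%, single wells judged on their own value; inconclusive = some, but no more than half, of replicates pass 50% inhibition; inactive = no replicate passes 50% inhibition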;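 also: signal counts dimethyl H3K9 product captured on neutravidin plate; 0% = median of DMSO wells and 100% = 0.3 times that DMSO median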
Target sequence (Q9H3R0 1-420 limits assumed): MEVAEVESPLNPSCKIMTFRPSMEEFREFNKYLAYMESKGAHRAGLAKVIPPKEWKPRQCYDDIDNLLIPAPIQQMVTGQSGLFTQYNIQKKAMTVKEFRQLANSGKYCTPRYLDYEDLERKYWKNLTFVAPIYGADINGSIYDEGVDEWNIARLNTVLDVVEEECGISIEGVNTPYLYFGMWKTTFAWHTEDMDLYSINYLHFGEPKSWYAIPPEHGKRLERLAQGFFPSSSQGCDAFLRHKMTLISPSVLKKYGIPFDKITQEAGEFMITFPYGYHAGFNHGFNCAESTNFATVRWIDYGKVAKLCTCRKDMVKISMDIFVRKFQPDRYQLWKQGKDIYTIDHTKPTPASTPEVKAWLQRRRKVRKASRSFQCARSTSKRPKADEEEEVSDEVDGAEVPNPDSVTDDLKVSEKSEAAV
SR-BI HDL uptake = inhibitors of mouse SR-BI mediated HDL lipid uptake. actives 0.96% (n = 320,000). ldlA[mSR-BI] CHO cells, DiI-HDL uptake fluorescence, 3 h. AID 488896. inhibition, % at 12.5 µM;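 active = mean replicate inhibition of at least 70% and a set share of replicates each scoring 70 or more; inconclusive = meets just one of the two criteria; inactive = fails both criteria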;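 also: 0% = median of neutral control wells and 100% = median of positive control wells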
DiI quencher = counter-screen for SR-BI lipid transfer inhibitors: DiI fluorescence quenchers; shares compounds with SR-BI HDL uptake; cell-free DiI-HDL fluorescence quenching, 30 min; AC50, µM (top dose mostly 35 µM), for inactives: at the highest dose activity change, negative = quenching; actives 20% (n = 470); AID 540326;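 active = quenching, a falling signal, with AC50 below a set limit tied to the top valid dose, actives reach about 32 µM in these data; inconclusive = no clear call, values can overlap the other calls; inactive = rising signal, and the rest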
The depositor's hits bear a star.

Results for CCCOc1ccc(C(=O)Nc2ccc(S(=O)(=O)N3C[C@@H]4C[C@@H](C3)c3cccc(=O)n3C4)cc2)cc1 ?
SR-BI uptake up: -57; FXN GAA850 act: 0; AHR act: 0; GASC-1 inh: 9; SR-BI HDL uptake: 57; DiI quencher: 3%

What do the screens show for `COc1ccc(-c2nnc(SCC(=O)Nc3ncc(C(F)(F)F)cc3Cl)n2CC(C)C)cc1`?
SR-BI uptake up: -25; FXN GAA850 act: 0; AHR act: 0; GASC-1 inh: 2; SR-BI HDL uptake: 25; DiI quencher: -6%

How did Cc1cc(C)cc(-n2ncc3c2CCCC3NC(=O)c2ccccc2)c1 (stereo not given) do in these assays?
FXN GAA850 act: 2

What do the screens show for `CN(C)c1cccc(C(=O)NCc2ccc3c(c2)OCO3)c1`?
SR-BI uptake up: 0; FXN GAA850 act: 3; AHR act: 12; GASC-1 inh: -5; SR-BI HDL uptake: 0

How did Cc1cccc(NC(=O)N2C3CCCC2CC(NC(=O)C(C)(C)C)C3)c1 (stereo not given) do in these assays?
SR-BI uptake up: -76; FXN GAA850 act: 0; AHR act: 4; GASC-1 inh: -14; SR-BI HDL uptake: 76*; DiI quencher: -2%

What do the screens show for `NC(=O)c1ccc(Cn2c(C(=O)c3ccc(Cl)cc3)c3ccccc3[n+]2[O-])cc1`?
SR-BI uptake up: 21; FXN GAA850 act: 3; AHR act: 15; GASC-1 inh: -1; SR-BI HDL uptake: -21

Results for CC(=O)Nc1ccc(S(=O)(=O)Nc2cc(C)c(-n3nc4ccccc4n3)cc2O)cc1 ?
SR-BI uptake up: -93; FXN GAA850 act: -2; AHR act: -2; GASC-1 inh: 14; SR-BI HDL uptake: 93*; DiI quencher: 9.6µM*

What do the screens show for `CCn1c(SCC(=O)NCc2ccccc2)nnc1C(CO)NC(=O)c1ccccc1` (stereo not given)?
SR-BI uptake up: 6; FXN GAA850 act: 2; AHR act: 0; GASC-1 inh: 5; SR-BI HDL uptake: -6

Results for CCc1nnc(NC(=O)c2ccc(S(=O)(=O)N3CCCC(C)C3)cc2)s1 (stereo not given) ?
SR-BI uptake up: -7; FXN GAA850 act: -1; AHR act: 0; GASC-1 inh: -2; SR-BI HDL uptake: 7

What do the screens show for `Cc1ccc(OCc2cc(C(=O)N3CCCC(O)C3)no2)cn1` (stereo not given)?
SR-BI uptake up: 3; FXN GAA850 act: 2; AHR act: 1; GASC-1 inh: inconclusive; SR-BI HDL uptake: -3; DiI quencher: 0%

What do the screens show for `Cc1c(C(=O)Nc2ccc(Cl)cc2)c2ccccn2c1CCc1ccncc1`?
SR-BI uptake up: -97; FXN GAA850 act: 7; AHR act: 87*; GASC-1 inh: -4; SR-BI HDL uptake: 97*; DiI quencher: 32µM*

What do the screens show for `COc1c2ccoc2cc2oc(=O)ccc12`?
SR-BI uptake up: -7; FXN GAA850 act: 0; AHR act: 24; SR-BI HDL uptake: 7

How did O=C(CNc1cccc(S(=O)(=O)N2CCCC2)c1)Nc1ccc(C(F)(F)F)cc1 do in these assays?
SR-BI uptake up: -8; FXN GAA850 act: -1; AHR act: 9; GASC-1 inh: 2; SR-BI HDL uptake: 8

How did COc1cc(OC)c(OC)cc1CNC(=O)c1cc(S(=O)(=O)N(C)c2ccccc2OC)ccc1C do in these assays?
SR-BI uptake up: -17; FXN GAA850 act: 1; SR-BI HDL uptake: 17

How did CC(=O)Nc1ccc(S(=O)(=O)N2CCC(C(=O)NCCC(=O)NCc3ccccc3)CC2)cc1 do in these assays?
SR-BI uptake up: -119; FXN GAA850 act: 1; AHR act: -1; GASC-1 inh: -1; SR-BI HDL uptake: 119*; DiI quencher: -3%

How did COc1cc([N+](=O)[O-])ccc1NC(=O)CSc1nncn1-c1cccnc1 do in these assays?
FXN GAA850 act: -4; AHR act: 1; GASC-1 inh: -3

How did O=C(Nc1cc([N+](=O)[O-])ccc1O)c1cccc([N+](=O)[O-])c1 do in these assays?
SR-BI uptake up: -11; FXN GAA850 act: 1; AHR act: 5; GASC-1 inh: -5; SR-BI HDL uptake: 11

How did COc1ccc(-c2cn(-c3ccccc3)nc2CO)cc1 do in these assays?
SR-BI uptake up: -41; FXN GAA850 act: 3; AHR act: 8; GASC-1 inh: -7; SR-BI HDL uptake: 41

How did CCCn1c(C(CO)Nc2nc(-c3cccc(Br)c3)cs2)nc2ccccc21 (stereo not given) do in these assays?
SR-BI uptake up: -16; FXN GAA850 act: 0; AHR act: 9; GASC-1 inh: -2; SR-BI HDL uptake: 16

What do the screens show for `CCC(C)C1/C=C\CC(NC(=O)OCC2c3ccccc3-c3ccccc32)CC(=O)N1Cc1ccccc1` (stereo not given)?
SR-BI uptake up: -75; FXN GAA850 act: -3; SR-BI HDL uptake: 75*; DiI quencher: -2%

What do the screens show for `CCOc1ccc(NC(=O)CN2CCN(CC(=O)Nc3ccc(N(C)C)cc3)CC2)cc1`?
SR-BI uptake up: -86; FXN GAA850 act: 2; GASC-1 inh: 6; SR-BI HDL uptake: 86*; DiI quencher: -13%

Results for Cc1cc(C)cc(NC(=O)c2ccc3c(c2)CCN3S(C)(=O)=O)c1 ?
SR-BI uptake up: -77; FXN GAA850 act: 4; AHR act: -2; GASC-1 inh: -30; SR-BI HDL uptake: 77*; DiI quencher: 3%

How did O=C(NNc1c(F)c(F)cc(F)c1F)C1CCN(S(=O)(=O)c2ccccc2F)CC1 do in these assays?
SR-BI uptake up: -79; FXN GAA850 act: -2; AHR act: 8; GASC-1 inh: 5; SR-BI HDL uptake: 79*; DiI quencher: -1%

What do the screens show for `CN(C)C(=O)c1ccc(-n2nc(C(F)(F)F)c3c2CCCC3)cc1`?
SR-BI uptake up: -83; FXN GAA850 act: 0; AHR act: 10; GASC-1 inh: 6; SR-BI HDL uptake: 83*; DiI quencher: -5%

How did N#Cc1ccc(C(=O)N2CCC3CC2c2cc(-c4ccccc4)ccc23)cc1 (stereo not given) do in these assays?
SR-BI uptake up: -5; FXN GAA850 act: 0; SR-BI HDL uptake: 5; DiI quencher: -3%

How did CC(C)=CCc1c2c(c3occ(-c4ccc(O)c(O)c4)c(=O)c3c1O)C=CC(C)(C)O2 do in these assays?
SR-BI uptake up: -131; FXN GAA850 act: 0; SR-BI HDL uptake: 131*; DiI quencher: 0.81µM*

Results for O=C(O)c1sccc1S(=O)(=O)N1CCOCC1 ?
SR-BI uptake up: 0; FXN GAA850 act: 2; AHR act: -1; GASC-1 inh: -11; SR-BI HDL uptake: 0

How did COc1ccc(C2c3sc(=O)[nH]c3SC3C4CCC(C4)C23)cc1OC (stereo not given) do in these assays?
SR-BI uptake up: -72; FXN GAA850 act: 2; AHR act: 0; GASC-1 inh: -5; SR-BI HDL uptake: inconclusive; DiI quencher: -9%
